Results on two molecules are retold here after ChEMBL document CHEMBL3994624, “Antimalarial Pyrido[1,2-a]benzimidazoles: Lead Optimization, Parasite Life Cycle Stage Profile, Mechanistic Evaluation, Killing Kinetics, and in Vivo Oral Efficacy in a Mouse Model” (J Med Chem, 2017).

By IC50 is commonly meant the midpoint of a concentration-inhibition curve. Broadly, the half-life is the time needed for the level to fall by half in the phase considered. A word on the Cmax: it is the highest concentration seen after dosing. By Tmax is commonly meant the time at which the peak concentration occurs. Broadly, the Vd is the apparent volume that relates the amount in the body to the concentration in plasma or blood. The clearance is a measure of how efficiently the substance is removed, as volume per time. The term AUC denotes concentration integrated over time. A word on the bioavailability: it is dose-corrected exposure relative to a reference, in per cent.

Data set [1] has as its system Ferriprotoporphyrin IX. The data set can be described thus: Inhibition of beta hematin formation in ring stage of chloroquine-sensitive Plasmodium falciparum NF54 assessed as decrease in haemozoin level after 36 hrs by UV-vis spectra analysis. Summed up:
(§1)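 Synchronized ring-stage parasites treated with increasing drug concentrations, then cellular fractionation. Free haem and haemozoin quantified as iron (fg/cell) and compared with untreated control; significance by p-values; parasite survival overlaid.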

In data set [2] the test system is Ferriprotoporphyrin IX. The data set can be described thus: Inhibition of beta hematin formation in ring stage of chloroquine-sensitive Plasmodium falciparum NF54 assessed as increase in free heme level after 36 hrs by UV-vis spectra analysis. Put shortly: as §1
The test system of data set [3] is Plasmodium berghei. In words: Antimalarial activity against GFP-fused Plasmodium berghei ANKA infected in mouse assessed as protection against parasitemia at 50 mg/kg, po administered once daily for 4 days measured 30 days post infection by light microscopy. Format: functional, organism-based. Put shortly:
(§2)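 P. berghei-infected mice, 3 per group. Compound formulated in 90/10 Tween80/ethanol (v/v), diluted 10-fold with water, given orally once daily at 4, 24, 48 and 72 h post-infection. Outcomes: % parasitemia reduction versus untreated control, mean survival days, and cured/infected. Mice with <40% reduction euthanized on day 4.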

For data set [4], the system named is Plasmodium berghei. The data set can be described thus: Antimalarial activity against GFP-fused Plasmodium berghei ANKA infected in mouse assessed as protection against parasitemia at 25 mg/kg, po administered once daily for 4 days measured 30 days post infection by light microscopy. Format: functional, organism-based.
Data set [5] deals with Plasmodium berghei. The data set can be described thus: Antimalarial activity against GFP-fused Plasmodium berghei ANKA infected in mouse assessed as protection against parasitemia at 12.5 mg/kg, po administered once daily for 4 days measured 30 days post infection by light microscopy. It counts as functional, organism-based.
Data set [6] deals with Plasmodium berghei. In words: Antimalarial activity against GFP-fused Plasmodium berghei ANKA infected in mouse assessed as protection against parasitemia at 6 mg/kg, po administered once daily for 4 days measured 30 days post infection by light microscopy. It counts as functional, organism-based.
In data set [7] the test system is Plasmodium berghei. In words: Antimalarial activity against GFP-fused Plasmodium berghei ANKA infected in mouse assessed as protection against parasitemia at 3 mg/kg, po administered once daily for 4 days measured 30 days post infection by light microscopy. Format: functional, organism-based. Summed up: as §2
The subject of data set [8] is Plasmodium falciparum. In words: Anti-plasmodial activity against multidrug resistant Plasmodium falciparum K1 by [3H]-hypoxanthine incorporation assay. Format: functional. Put shortly: (§3)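 P. falciparum asexual blood-stage growth inhibition by [3H]hypoxanthine incorporation; chloroquine and artesunate run as reference drugs in every experiment; IC50 given as mean of ≥2 independent experiments.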

The subject of data set [9] is Plasmodium falciparum. The data set can be described thus: Anti-plasmodial activity against chloroquine-sensitive Plasmodium falciparum NF54 by [3H]-hypoxanthine incorporation assay. Format: functional. Summed up:
as §3

For data set [10], the system named is CHO. The data set can be described thus: Cytotoxicity against CHO cells after by MTT assay. To be noted: Cricetulus griseus. It counts as cell-based.
The nature of data set [11]: Selectivity index, ratio of IC50 for CHO cells to IC50 for chloroquine-sensitive Plasmodium falciparum NF54. It counts as toxicity. To be noted: hamster, read-out: Ratio IC50. Put shortly: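 Selectivity index = IC50 CHO / IC50 PfNF54.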
Data set [12] is described as follows: Kinetic solubility of the compound in FaSSIF at pH 6.5 after 2 hrs by shake flask method. It counts as physicochemical. Particulars: read-out: Kinetic_solubility.
A short description of data set [13]: Metabolic stability in Balb/c mouse liver microsomes assessed as compound remaining at 1 uM in presence of NADPH after 30 mins by LC-MS/MS analysis. Format: ADME, microsome. Particulars: read-out: Stability. Put shortly: (§4)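 Mouse and human liver microsomes; % compound remaining after 30 min.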
A general note: Liver microsomes are a subcellular fraction often used to study metabolism.

Data set [14] is described as follows: Metabolic stability in human liver microsomes assessed as compound remaining at 1 uM in presence of NADPH after 30 mins by LC-MS/MS analysis. To be noted: read-out: Stability. Format: ADME, microsome. Summed up: as §4
The test system of data set [15] is Plasmodium berghei. The data set can be described thus: Antimalarial activity against GFP-fused Plasmodium berghei ANKA infected in mouse assessed as reduction in parasitemia at 50 mg/kg, po administered once daily for 4 days by flow cytometry relative to control. Format: functional. On the set-up: scale not given: the % may be the effect or the level left. Put shortly: as §2

Data set [16] relates to Plasmodium berghei. In words: Antimalarial activity against GFP-fused Plasmodium berghei ANKA infected in mouse assessed as reduction in parasitemia at 3 mg/kg, po administered once daily for 4 days by flow cytometry relative to control. On the set-up: scale not given: the % may be the effect or the level left. It counts as functional. Put shortly: as §2
A general note: In flow cytometry, cells or beads pass a laser one at a time.

The subject of data set [17] is Plasmodium berghei. In words: Antimalarial activity against GFP-fused Plasmodium berghei ANKA infected in mouse assessed as reduction in parasitemia at 30 mg/kg, po administered once daily for 4 days by flow cytometry relative to control. Format: functional. On the set-up: scale not given: the % may be the effect or the level left. Summed up:
as §2

For data set [18], the system named is Plasmodium berghei. In words: Antimalarial activity against GFP-fused Plasmodium berghei ANKA infected in mouse assessed as reduction in parasitemia at 10 mg/kg, po administered once daily for 4 days by flow cytometry relative to control. It counts as functional. On the set-up: scale not given: the % may be the effect or the level left. Put shortly: as §2

Data set [19] has as its system Plasmodium berghei. In words: Antimalarial activity against GFP-fused Plasmodium berghei ANKA infected in mouse assessed as mouse mean survival days at 30 mg/kg, po administered once daily for 4 days. It counts as functional. Summed up:
(§5)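 P. berghei-infected mice (n=3 per dose) dosed orally once daily on 4 consecutive days at 4, 24, 48 and 72 h after infection; compound in 90/10 Tween80/ethanol (v/v) diluted 10-fold with water. Read-outs were % parasitemia reduction, mean survival time in days and cure; mice with <40% parasitemia reduction euthanized on day 4.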

Data set [20] deals with Plasmodium berghei. In words: Antimalarial activity against GFP-fused Plasmodium berghei ANKA infected in mouse assessed as mouse mean survival days at 3 mg/kg, po administered once daily for 4 days. It counts as functional. Summed up:
as §5

Data set [21] has as its system Plasmodium berghei. In words: Antimalarial activity against GFP-fused Plasmodium berghei ANKA infected in mouse assessed as mouse mean survival days at 50 mg/kg, po administered once daily for 4 days. It counts as functional. Summed up: as §5
Data set [22] deals with Plasmodium berghei. In words: Antimalarial activity against GFP-fused Plasmodium berghei ANKA infected in mouse assessed as mouse mean survival days at 10 mg/kg, po administered once daily for 4 days. It counts as functional. Summed up:
as §5

Data set [23] relates to Plasmodium berghei. In words: Antimalarial activity against GFP-fused Plasmodium berghei ANKA infected in mouse assessed as protection against parasitemia at 30 mg/kg, po administered once daily for 4 days measured 30 days post infection by light microscopy. It counts as functional, organism-based. Put shortly: as §2
Data set [24] deals with Plasmodium berghei. In words: Antimalarial activity against GFP-fused Plasmodium berghei ANKA infected in mouse assessed as protection against parasitemia at 10 mg/kg, po administered once daily for 4 days measured 30 days post infection by light microscopy. It counts as functional, organism-based. Put shortly: as §2
A short description of data set [25]: Half life in C57/Bl6 mouse at 2.5 mg/kg, iv by LC-MS method. It counts as ADME, organism-based. To be noted: in vivo. Put shortly:
(§6)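 Mice (n=3) given a single intravenous dose of 2.5 mg/kg in dimethylacetamide:polyethylene glycol:propylene glycol/ethanol (4:1) at 1:3:6; 24 h sampling. Parameters were fitted by nonlinear mixed-effects two-compartment model with first-order elimination.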

Data set [26] in a line: Half life in C57/Bl6 mouse at 10 mg/kg, po administered via gavage by LC-MS method. Format: ADME, organism-based. To be noted: in vivo. Put shortly:
(§7)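 Mice (n=3) given a single oral dose of 10 mg/kg as a suspension in […] HPMC; plasma sampled over 24 h. Parameters were estimated by nonlinear mixed-effects modelling with a two-compartment disposition model, first-order absorption and elimination.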

Data set [27] can be described thus: Cmax in C57/Bl6 mouse at 10 mg/kg, po administered via gavage by LC-MS method. Format: ADME, organism-based. On the set-up: dose 10 mg/kg, route oral. Particulars: in vivo. Put shortly: as §7
A short description of data set [28]: Tmax in C57/Bl6 mouse at 10 mg/kg, po administered via gavage by LC-MS method. It counts as ADME, organism-based. To be noted: in vivo. Summed up: as §7
Data set [29] in a line: Volume of distribution in C57/Bl6 mouse at 2.5 mg/kg, iv by LC-MS method. It counts as ADME, organism-based. Particulars: in vivo. Summed up: as §6
A short description of data set [30]: Clearance in C57/Bl6 mouse at 2.5 mg/kg, iv by LC-MS method. Particulars: in vivo. It counts as ADME, organism-based. Put shortly: as §6
In data set [31] the test system is Mus musculus. In words: AUC (0 to infinity) in C57/Bl6 mouse at 2.5 mg/kg, iv by LC-MS method. Format: ADME, organism-based. Particulars: in vivo. On the set-up: dose 2.5 mg/kg, time infinity, route intravenous. Put shortly: as §6
For data set [32], the system named is Mus musculus. In words: AUC (0 to infinity) in C57/Bl6 mouse at 10 mg/kg, po administered via gavage by LC-MS method. It counts as ADME, organism-based. On the set-up: dose 10 mg/kg, route oral, time infinity. To be noted: in vivo. Put shortly: as §7
Data set [33] is described as follows: Oral bioavailability in C57/Bl6 mouse at 10 mg/kg administered via gavage by LC-MS method. Format: ADME, organism-based. Particulars: in vivo. Summed up: as §7
Data set [34] has as its system Plasmodium falciparum. The data set can be described thus: Anti-plasmodial activity against chloroquine-sensitive Plasmodium falciparum NF54 late 4/5 stage gametocytes assessed as reduction in ATP levels after 24 hrs by BacTiter-Glo reagent based bioluminescence assay. Format: functional. Particulars: NF54, 24 h.
Data set [35] deals with Plasmodium falciparum. The data set can be described thus: Ratio of IC50 for chloroquine-sensitive Plasmodium falciparum NF54 early 2/3 stage gametocytes to IC50 for chloroquine-sensitive Plasmodium falciparum NF54 late 4/5 stage gametocytes. It counts as functional. Put shortly:
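Early (stage II/III) and late (stage IV/V) gametocytes tested in parallel luciferase reporter assays; stage preference = EG IC50/LG IC50.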

Data set [36] relates to Huh-7. The data set can be described thus: Cytotoxicity against human HuH7 cells at 1 to 10 uM after 48 hrs by Alamarblue assay. Format: cell-based. To be noted: huh-7, 48 h. On the technique in general: Alamar Blue is a resazurin reagent that responds to reducing activity.
The subject of data set [37] is Plasmodium falciparum. In words: Ratio of IC50 for chloroquine-sensitive Plasmodium falciparum NF54 after 24 hrs to IC50 for chloroquine-sensitive Plasmodium falciparum NF54 after 72 hrs. It counts as functional.

Values after ≈ are worked out from the molar mass of the structure shown. Active and inactive are the calls of the source. Where only a bound is given, the exact number is not on record here.

Regarding `CCNCCNc1cc(-c2ccc(C(F)(F)F)cc2)c(C#N)c2nc3ccccc3n12`, the inhibition result in [1] and in data set [2] was “Dose-dependent effect” in each case. The result in data set [3], in data set [4], in [5], in data set [6] and in data set [7] was inactive.
`CCNCCNc1cc(-c2ccc(C(F)(F)F)cc2)c(C#N)c2nc3cc(Cl)c(Cl)cc3n12`: the IC50 in data set [8] was found to be 20 nM; in [9] it was 20 nM; in [10] it was 3390 nM; in data set [34] it was 720 nM. Also, the selectivity ratio in data set [11] worked out at 188. Further, the solubility kinetic at 2 h in [12] worked out at 10 µM (≈ 4.92 µg/mL). The remaining at 0.5 h, 1 µM came to 81% in data set [13] and 95% in [14]. In addition, the Activity is on record as 98% in data set [15]; 99.5% in data set [16]; 99.7% in data set [17]; 99.6% in data set [18]; “Non-Toxic” in data set [36]. The MSD in [19] worked out at 30 days; in [20], 17 days; in data set [21] it was 30 days; in data set [22] it was 18 days. Also, the result in data set [3] and in data set [23] was Active. In addition, the result in data set [7] and in data set [24] was inactive. Further, the half-life in [25] and in data set [26] was 15 h in each case. Besides, the Cmax in data set [27] was 70 nM. In addition, the Tmax in [28] was 10 h. Besides, the Vd in data set [29] amounted to 26 L/kg. In [30], this molecule registered a clearance of 21 mL/min/kg. In addition, the values for the AUC in data set [31] and in [32] were 4.27 µM·h and 2.63 µM·h, respectively. The bioavailability in data set [33] is less than 15%. The “Ratio IC50” value is on record as 1.2 in [35] and 1.5 - 2 in [37].
